According to ChEMBL document CHEMBL4627371, “Discovery of novel heat shock protein (Hsp90) inhibitors based on luminespib with potent antitumor activity” (Bioorg Med Chem Lett, 2020):
pIC50: −log10 of the molar value.

Assays:
[1] = Toxicity in BALB/c athymic nu/nu mouse xenografted with human NCI-H1975 cells assessed as effect on body weight at 200 mg/kg, iv administered once a week for 3 weeks; assay type: organism-based; conditions: in vivo, 504 h
Outline: (§1)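 Athymic BALB/c-nu/nude mice bearing NCI-H1975 human lung carcinoma xenografts, n = 6 per group. Compounds were given i.v. at 200 mg/kg once weekly for three weeks. Deaths and body weight loss were recorded. Tumor growth inhibition was calculated from mean treated versus mean control tumor volumes.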

[2] = Toxicity in BALB/c nu/nu mouse xenografted with human A2780 cells assessed as mouse death at 50 mg/kg, iv administered 3 times a week for 2 weeks starting from 5 to 6 days post tumor inoculation; assay type: organism-based; conditions: in vivo
Outline: (§2)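 Human A2780 ovarian adenocarcinoma cells were cultured and implanted into BALB/c-nu/nude mice, n = 6 per group. Tumor size and volume were measured 5 or 6 days later. Compounds were suspended in 1% carboxymethyl cellulose and given intravenously. Deaths and body weight were monitored. Tumor growth inhibition = [1 − (mean treated tumor volume)/(mean control tumor volume)] × 100%.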

[3] = test system: A2780; assay: Cytotoxicity against human A2780 cells assessed as cell growth inhibition; assay type: functional, cell-based
[4] = test system: HCT-116; assay: Cytotoxicity against human HCT116 cells assessed as cell growth inhibition; assay type: functional, cell-based
[5] = target: T1, Heat shock protein HSP90 (Homo sapiens, UniProt P07900+P08238); assay: Inhibition of HSP90 (unknown origin) assessed as HER2 degradation by cell-based assay
[6] = target: T1, Heat shock protein HSP90; assay: Inhibition of HSP90 ATPase activity (unknown origin); assay type: protein assay
[7] = Toxicity in BALB/c athymic nu/nu mouse xenografted with human NCI-H1975 cells assessed as mouse death at 200 mg/kg, iv administered once a week for 3 weeks; assay type: organism-based; conditions: in vivo, 504 h; outline: as §1
[8] = test system: A2780; assay: Antitumor activity against human A2780 cells xenografted in BALB/c nu/nu mouse assessed as tumor growth inhibition at 50 mg/kg, iv administered 3 times a week for 2 weeks starting from 5 to 6 days post tumor inoculation relative to control; assay type: functional; conditions: read-out: TGI; outline: as §2
[9] = test system: NCI-H1975; assay: Antitumor activity against human NCI-H1975 cells xenografted in BALB/c athymic nu/nu mouse assessed as tumor growth inhibition at 200 mg/kg, iv administered once a week for 3 weeks relative to control; assay type: functional; conditions: 504 h, read-out: TGI; outline: as §1
[10] = Toxicity in BALB/c nu/nu mouse xenografted with human A2780 cells assessed as effect on body weight at 50 mg/kg, iv administered 3 times a week for 2 weeks starting from 5 to 6 days post tumor inoculation; assay type: organism-based; conditions: in vivo; outline: as §2
[11] = Toxicity in BALB/c nu/nu mouse xenografted with human A2780 cells assessed as mouse death at 50 mg/kg, iv administered 3 times a week for 3 weeks starting from 5 to 6 days post tumor inoculation; assay type: organism-based; conditions: in vivo; outline: as §2
[12] = test system: A2780; assay: Antitumor activity against human A2780 cells xenografted in BALB/c nu/nu mouse assessed as tumor growth inhibition at 50 mg/kg, iv administered 3 times a week for 3 weeks starting from 5 to 6 days post tumor inoculation relative to control; assay type: functional; conditions: read-out: TGI; outline: as §2
[13] = Toxicity in BALB/c nu/nu mouse xenografted with human A2780 cells assessed as effect on body weight at 50 mg/kg, iv administered 3 times a week for 3 weeks starting from 5 to 6 days post tumor inoculation; assay type: organism-based; conditions: in vivo; outline: as §2
[14] = test system: NCI-H1975; assay: Antitumor activity against human NCI-H1975 cells xenografted in BALB/c athymic nu/nu mouse assessed as tumor growth inhibition at 150 mg/kg, iv administered once a week for 3 weeks relative to control; conditions: 504 h, read-out: TGI
[15] = Toxicity in BALB/c athymic nu/nu mouse xenografted with human NCI-H1975 cells assessed as mouse death at 150 mg/kg, iv administered once a week for 3 weeks; assay type: organism-based; conditions: in vivo, 504 h
[16] = Toxicity in BALB/c athymic nu/nu mouse xenografted with human NCI-H1975 cells assessed as effect on body weight at 150 mg/kg, iv administered once a week for 3 weeks; assay type: organism-based; conditions: in vivo, 504 h

SMILES | Activity [1] | Activity [2] | pIC50 [3] | pIC50 [4] | IC50 [5] [nM] | IC50 [6] [nM] | Activity [7] | inhibition in vivo at 50 mg/kg [8] [%] | inhibition in vivo at 200 mg/kg [9] [%] | Activity [10] | Activity [11] | inhibition in vivo at 50 mg/kg [12] [%] | Activity [13] | inhibition in vivo at 150 mg/kg [14] [%] | Activity [15] | Activity [16]
CCNC(=O)c1noc(-c2cc(C(C)C)c(O)cc2O)c1-c1cn[nH]c1 | Non-Toxic | Non-Toxic | 7.42 | 7.37 | 13 | 469 | Non-Toxic | 47.6 | 55.4 | Non-Toxic | – | – | – | – | – | –
CCNC(=O)c1noc(-c2cc(C(C)C)c(O)cc2O)c1-c1cc(CO)no1 | Non-Toxic | – | 8.30 | 7.89 | 42 | 279 | Non-Toxic | – | 50.9 | – | Non-Toxic | 47 | Non-Toxic | – | – | –
CCNC(=O)c1cc(-c2c(C(=O)NCC)noc2-c2cc(C(C)C)c(O)cc2O)on1 | Non-Toxic | – | 7.37 | 7.85 | 28 | 284 | Non-Toxic | – | 44 | – | Non-Toxic | 52 | Non-Toxic | – | – | –
CCNC(=O)c1noc(-c2cc(C(C)C)c(O)cc2O)c1-c1ccc(CN2CCOCC2)cc1 [LUMINESPIB] | – | – | 8.22 | 7.70 | – | – | – | – | – | – | Non-Toxic | 48 | Non-Toxic | 43.5 | Non-Toxic | Non-Toxic
